What is called IC50 is the concentration needed to halve the response being measured. A word on the inhibition: it is the share of the control response that was lost under treatment.

We go through 13 compounds from ChEMBL document CHEMBL3351992, “Modular assembly of purine-like bisphosphonates as inhibitors of HIV-1 reverse transcriptase” (J Med Chem, 2014).

Structures are written as SMILES. Calls of active or inactive are those of the source. The calls are words filed in the database; no cut-off is given here.

The first experiment deals with Human immunodeficiency virus type 1 reverse transcriptase (Human immunodeficiency virus 1), Q72547 [M184V]. In words: Inhibition of wild type HIV1 reverse transcriptase M184V mutant assessed as inhibition of DNA primer extension using [8-3H(N)]-dATP by scintillation proximity assay relative to wild type.
As for `CSc1nc2ncnc(NCC(P(=O)(O)O)P(=O)(O)O)c2cc1-c1ccccc1`, the Ratio IC50 is 0.4.
Consider `CSc1nc2ncnc(NC(P(=O)(O)O)P(=O)(O)O)c2cc1-c1ccc(OC(C)C)cc1`, for which the Ratio IC50 worked out at 1.6.
On to `COc1cccc(-c2cc3c(NCC(P(=O)(O)O)P(=O)(O)O)ncnc3nc2SC)c1`, for which the Ratio IC50 turned out to be 2.7.

Another experiment deals with Human immunodeficiency virus type 1 reverse transcriptase (Human immunodeficiency virus 1), Q72547 [K65R]. The experiment is described as follows: Inhibition of wild type HIV1 reverse transcriptase K65R mutant assessed as inhibition of DNA primer extension using [8-3H(N)]-dATP by scintillation proximity assay relative to wild type.
In the case of `CSc1nc2ncnc(NCC(P(=O)(O)O)P(=O)(O)O)c2cc1-c1ccccc1`, the Ratio IC50 worked out at 3.4.
Take `CSc1nc2ncnc(NC(P(=O)(O)O)P(=O)(O)O)c2cc1-c1ccc(OC(C)C)cc1`: the Ratio IC50 was 2.1.
The same measure, in the same setting: to `COc1cccc(-c2cc3c(NCC(P(=O)(O)O)P(=O)(O)O)ncnc3nc2SC)c1` belongs 2.1.

The target of the next experiment is Human immunodeficiency virus type 1 reverse transcriptase (Human immunodeficiency virus 1, UniProt Q72547, K65R). In words: Inhibition of wild type HIV1 reverse transcriptase K65R mutant assessed as inhibition of DNA primer extension using [8-3H(N)]-dATP by scintillation proximity assay. The method, boiled down: (§1)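 50 nM biotinylated PPT80 template/PPT primer and inhibitor (10-step 3-fold series, 100 μM–10 nM final, DMSO ≤5%) were preincubated 5 min at 37 °C. Buffer: 50 mM Tris pH 7.8, 50 mM NaCl, 6 mM MgCl2, 4 μM dCTP/dGTP/dTTP, 0.5 μM [3H]dATP. RT started the 5-min reaction, stopped with EDTA/streptavidin SPA beads. Counts were normalized to uninhibited controls; IC50 from variable-slope sigmoid fit.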
With `CSc1nc2ncnc(NCC(P(=O)(O)O)P(=O)(O)O)c2cc1-c1ccccc1`, the IC50 came out at 5.2 µM.
Consider `CSc1nc2ncnc(NC(P(=O)(O)O)P(=O)(O)O)c2cc1-c1ccc(OC(C)C)cc1`, for which the IC50 is 1.8 µM.
Regarding `COc1cccc(-c2cc3c(NCC(P(=O)(O)O)P(=O)(O)O)ncnc3nc2SC)c1`, the IC50 amounted to 3.3 µM.

For the next experiment, the target named is T1, Geranylgeranyl pyrophosphate synthase (Homo sapiens) (UniProt O95749).
T1 sequence (whole entry): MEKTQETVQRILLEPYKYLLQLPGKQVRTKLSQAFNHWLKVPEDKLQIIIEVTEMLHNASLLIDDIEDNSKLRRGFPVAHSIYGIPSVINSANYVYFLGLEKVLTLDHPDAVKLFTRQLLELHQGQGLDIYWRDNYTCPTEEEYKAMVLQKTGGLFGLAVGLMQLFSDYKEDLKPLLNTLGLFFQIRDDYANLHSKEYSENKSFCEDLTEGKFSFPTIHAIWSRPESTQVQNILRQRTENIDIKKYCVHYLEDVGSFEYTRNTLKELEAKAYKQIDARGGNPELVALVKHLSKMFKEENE
The experiment is described as follows: Inhibition of human GGPPS at 10 uM.
Turning to `CSc1nc2ncnc(NCC(P(=O)(O)O)P(=O)(O)O)c2cc1-c1ccccc1`, the inhibition entry was “inactive”.
For the compound `COc1cccc(-c2cc3c(NCC(P(=O)(O)O)P(=O)(O)O)ncnc3nc2SC)c1`, the inhibition result is “inactive”.

Another experiment deals with Human immunodeficiency virus type 1 reverse transcriptase (Human immunodeficiency virus 1, UniProt Q72547, M184V). In words: Inhibition of wild type HIV1 reverse transcriptase M184V mutant assessed as inhibition of DNA primer extension using [8-3H(N)]-dATP by scintillation proximity assay. The method, boiled down:
as §1
A general note: Scintillation proximity formats need no separation of bound from free tracer.
On to `CSc1nc2ncnc(NCC(P(=O)(O)O)P(=O)(O)O)c2cc1-c1ccccc1`, for which the IC50 is 0.6 µM.
Take `CSc1nc2ncnc(NC(P(=O)(O)O)P(=O)(O)O)c2cc1-c1ccc(OC(C)C)cc1`: the IC50 is 1.4 µM.
`COc1cccc(-c2cc3c(NCC(P(=O)(O)O)P(=O)(O)O)ncnc3nc2SC)c1`: the IC50 was 4.2 µM.

In a further experiment the target is Human immunodeficiency virus type 1 reverse transcriptase (Human immunodeficiency virus 1, UniProt Q72547). The experiment is described as follows: Inhibition of wild type HIV1 reverse transcriptase assessed as inhibition of DNA primer extension using [8-3H(N)]-dATP by scintillation proximity assay. The method, boiled down:
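Biotinylated PPT80 DNA template annealed to DNA PPT primer (50 nM hybrid), preincubated 5 min at 37 °C with inhibitor in 50 mM Tris pH 7.8, 50 mM NaCl, 6 mM MgCl2, 4 μM dCTP/dGTP/dTTP, 0.5 μM [8-3H]-dATP. Purified RT added and reaction run 5 min. Quenched with EDTA plus streptavidin SPA beads. Beads counted after ~8 h settling. Ten-point 3-fold dilutions from 100 μM to 10 nM, DMSO ≤5%. Activity taken relative to uninhibited controls. IC50 from variable-slope sigmoidal fit; triplicate determinations.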
As for `O=P(O)(O)C(Nc1ncnc2nc(-c3cccs3)ccc12)P(=O)(O)O`, the IC50 stood at 10.4 µM.
For the compound `CSc1nc2ncnc(NCC(P(=O)(O)O)P(=O)(O)O)c2cc1-c1ccc(OC(C)C)cc1`, the IC50 was 7.1 µM.
In the case of `O=P(O)(O)C(CNc1ncnc2ncc(-c3ccsc3)cc12)P(=O)(O)O`, the IC50 was 9 µM.
For `CSc1nc2ncnc(NCC(P(=O)(O)O)P(=O)(O)O)c2cc1-c1ccccc1`, the IC50 was found to be 1.1 µM.
Turning to `CSc1nc2ncnc(NCC(P(=O)(O)O)P(=O)(O)O)c2cc1-c1ccsc1`, the IC50 is 8.3 µM.
Take `O=P(O)(O)C(Nc1ncnc2ncccc12)P(=O)(O)O`: the IC50 is more than 50 µM.
The same measure, in the same setting: to `O=P(O)(O)C(CNc1ncnc2ncccc12)P(=O)(O)O` belongs more than 50 µM; to `CC(C)Oc1ccc(-c2cnc3ncnc(NC(P(=O)(O)O)P(=O)(O)O)c3c2)cc1`, 10 µM.
For the compound `COc1cccc(-c2cnc3ncnc(NCC(P(=O)(O)O)P(=O)(O)O)c3c2)c1`, the IC50 came to 20 µM.
As for `CSc1ccc2c(NC(P(=O)(O)O)P(=O)(O)O)ncnc2n1`, the IC50 is more than 50 µM.
On to `CSc1nc2ncnc(NC(P(=O)(O)O)P(=O)(O)O)c2cc1-c1ccc(OC(C)C)cc1`, for which the IC50 amounted to 1.8 µM.
For `O=C(O)C(=NNc1ccc(Cl)cc1)C(=O)O`, the half-maximal inhibitory concentration (IC50) is 1.5 µM.
On the same count and under the same terms, the figure for `COc1cccc(-c2cc3c(NCC(P(=O)(O)O)P(=O)(O)O)ncnc3nc2SC)c1` is 2.4 µM.

The target in a further experiment is T1, Geranylgeranyl pyrophosphate synthase (Homo sapiens). In words: Inhibition of human GGPPS at 50 uM.
Regarding `CSc1nc2ncnc(NC(P(=O)(O)O)P(=O)(O)O)c2cc1-c1ccc(OC(C)C)cc1`, the inhibition is less than 10%.

The target in a further experiment is T2, Farnesyl pyrophosphate synthase (Homo sapiens) (UniProt P14324).
T2 sequence (whole entry): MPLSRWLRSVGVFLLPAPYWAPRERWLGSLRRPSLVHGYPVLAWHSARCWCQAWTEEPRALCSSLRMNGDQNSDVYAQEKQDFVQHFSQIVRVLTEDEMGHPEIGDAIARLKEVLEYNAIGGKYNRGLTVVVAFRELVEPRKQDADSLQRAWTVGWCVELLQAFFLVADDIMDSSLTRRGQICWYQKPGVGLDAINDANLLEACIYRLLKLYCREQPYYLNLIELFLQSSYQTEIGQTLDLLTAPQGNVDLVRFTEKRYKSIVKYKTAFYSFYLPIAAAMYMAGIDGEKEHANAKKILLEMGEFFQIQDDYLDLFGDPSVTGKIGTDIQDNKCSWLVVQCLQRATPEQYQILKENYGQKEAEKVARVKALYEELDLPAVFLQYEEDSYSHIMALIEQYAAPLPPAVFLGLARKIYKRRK
In words: Inhibition of human FPPS at 10 uM.
For `CSc1nc2ncnc(NCC(P(=O)(O)O)P(=O)(O)O)c2cc1-c1ccccc1`, the inhibition is 75%.
On the same count and under the same terms, the figure for `COc1cccc(-c2cc3c(NCC(P(=O)(O)O)P(=O)(O)O)ncnc3nc2SC)c1` is 75%.

The target in the next experiment is T2, Farnesyl pyrophosphate synthase (Homo sapiens). The experiment is described as follows: Inhibition of human FPPS at 50 uM.
In the case of `CSc1nc2ncnc(NC(P(=O)(O)O)P(=O)(O)O)c2cc1-c1ccc(OC(C)C)cc1`, the inhibition was less than 10%.
